Measurements collected from several papers.
In brackets after ≈: the same amount, converted by molar mass.

Compound	tested on	test	setting	measurement	result
O=C(Nc1cccc(-c2cccc(-c3nc4ccccc4[nH]3)c2)c1)NC1CC1c1ccccc1 (stereo not shown)	HEK293	cell growth or viability	–	IC50	> 10 µM
COc1ccc([S+]([O-])c2ccc(OC)c(OC)c2OC)cc1 (stereo not shown)	Leishmania braziliensis	parasite growth, MTT	promastigote	IC50	15 µM
O=C1NN=C(N=Cc2ccc(O)c(O)c2)C1=NNn1c(-c2ccccc2)nc2ccccc2c1=O	Trichophyton rubrum	microbial growth, broth dilution	–	MIC	107 µM (≈ 50 µg/mL)
COc1ccc(-c2ccc(-c3ccc(C(=N)N)nc3)s2)cc1Cl	NCI-H322M	cell growth or viability, SRB	–	GI50	1.67 µM
CC(C)(C)CC(C)(C)Nc1c(-c2ccc(Cl)cc2)nc2ncccn12	Leishmania amazonensis	parasite growth, MTT	72 h, promastigote	IC50	36.4 µM
c1ccc(-c2ccc(CNCC3(N4CCCC4)COC3)o2)cc1	T98G	cell growth or viability	30 µM, 48 h	viability	74.2%
COc1ccc(-c2nc3ncccn3c2NC(C)(C)CC(C)(C)C)cc1O	Leishmania amazonensis	parasite growth, MTT	72 h, promastigote	IC50	> 100 µM
CC1=NN(CNc2ccc(C(=O)O)cc2)C(=O)C1=NNn1c(-c2ccccc2)nc2ccccc2c1=O	Trichophyton rubrum	microbial growth, broth dilution	–	MIC	101 µM (≈ 50 µg/mL)
Cc1[nH]c(C)c(-c2ccc(OCCCCSc3ccncc3)cc2)c(=O)c1Br	HEK293	cell growth or viability	–	IC50	> 10 µM
CC(C)(C)Nc1c(-c2ccc3c(c2)OCO3)nc2ncccn12	Leishmania amazonensis	parasite growth, MTT	72 h, promastigote	IC50	> 100 µM
Cc1nc2ccc(-c3ccc(OC(F)(F)F)cc3)cc2c(O)c1C#N	HEK293	cell growth or viability	–	IC50	> 10 µM
CC(=O)NCN1N=C(C)C(=NNn2c(-c3ccccc3)nc3ccccc3c2=O)C1=O	Trichophyton rubrum	microbial growth, broth dilution	–	MIC	120 µM (≈ 50 µg/mL)
CN1CCCC(CN2CCN(Cc3ccc(-c4cccc(-c5nc6ccccc6[nH]5)c4)cc3)CC2)C1 (stereo not shown)	HEK293	cell growth or viability	–	IC50	> 10 µM
COc1ccc([S+]([O-])c2ccccc2)c(OC)c1OC (stereo not shown)	Leishmania braziliensis	parasite growth, MTT	24 h, promastigote	IC50	62.6 µM
FC1CCN(C2(CNCc3ccc(-c4ccccc4Cl)o3)COC2)C1 (stereo not shown)	GBM6	cell growth or viability	30 µM, 48 h	viability	47.4%
COc1ccc(Oc2ccc(-c3c(C)[nH]c(C)c(Cl)c3=O)cc2)cc1	HEK293	cell growth or viability	–	IC50	> 10 µM
